Data set [1] can be described thus: folding enthalpy; higher = less favourable; fluorescence melt of hairpins on a sequencing array, two-state fit. Particulars: sodium 0.088 M. A digest of the protocol:
(§1)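 Folding enthalpy and melting temperature were estimated with bootstrapped two-state fits and combined across four replicates by inverse-variance weighting, with fitted temperatures raised by 9.35 °C to match UV melts. The data were Cy3 fluorescence of library hairpins, with annealed Cy3 and quencher oligos, on a sequenced MiSeq flow cell in 50 mM Na-HEPES pH 8.0, 25 mM NaCl, imaged in 2.5 °C steps up to 60 °C and normalised to pre-quench Cy3 and control constructs.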

Data set [2] is described as follows: melting temperature; fluorescence melt of hairpins on a sequencing array, two-state fit, raised by 9.35 °C to match UV melts. Particulars: sodium 0.088 M. A digest of the protocol:
as §1

GGTGTTCCGAAAGGAACC (((..(((....)))))): the folding enthalpy in data set [1] was -9.16 kcal/mol. Further, the Tm in data set [2] was found to be 47.7 °C.
The matching figures for GGTTAAACGAAAGTTACC (((..(((....)))))): -14.3 kcal/mol and 32 °C.
Taken in the same sequence, the figures for GGTTAAGCGAAAGCTACC (((..(((....)))))) were -18.2 kcal/mol and 39.4 °C.
Taken in the same sequence, the figures for GGTTAAGGAAACTTGACC (((.(((....))).))) were -30.1 kcal/mol and 40.3 °C.
With GGTTACCGAAAGGTGACC (((.(((....))).))), the folding enthalpy in data set [1] was -41.4 kcal/mol. Besides, the Tm in data set [2] was 58.8 °C.
Regarding GGTTACGAAAGTACCACC ((((((....)))..))), in data set [1], the folding enthalpy is -14.4 kcal/mol. In data set [2], the Tm turned out to be 36.6 °C.
For the sequence GGTTACGAAAGTACGACC ((((((....)))..))), the folding enthalpy in data set [1] is -14.9 kcal/mol. In addition, the Tm in data set [2] is 31.4 °C.
The matching figures for GGTTACGAAAGTAGACC ((((((....))).))): -25.3 kcal/mol and 41.4 °C.
The matching figures for GGTTACGAAAGTATACC ((((((....))).))): -23.8 kcal/mol and 43.1 °C.
As to GGTTACGGAAACGCAACC ((((.((....)).)))), the folding enthalpy in data set [1] is -32.7 kcal/mol. Also, in data set [2], the Tm is 46.6 °C.
The matching figures for GGTTAGCGAAAGCTACC (((.(((....)))))): -17.2 kcal/mol and 53.3 °C.
The matching figures for GGTTAGCGAAAGCTGACC (((.(((....))).))): -36.4 kcal/mol and 58.4 °C.
The matching figures for GGTTATCCGAAAGGAACC (((..(((....)))))): -15.2 kcal/mol and 30.2 °C.
On to GGTTATGCGAAAGCAACC (((..(((....)))))), for which the folding enthalpy in data set [1] was -15.1 kcal/mol. Moreover, the Tm in data set [2] worked out at 38.3 °C.
Consider GGTTATGGAAACATGACC (((.(((....))).))), for which the folding enthalpy in data set [1] is -33.2 kcal/mol. The Tm in data set [2] amounted to 45.4 °C.
Take GGTTCACGAAAGTGACC (((.(((....)))))): the folding enthalpy in data set [1] is -15.5 kcal/mol. Moreover, in data set [2], the Tm was determined as 59 °C.
Consider GGTTCCGAAAGGAACACC ((((((....)))..))), for which, in data set [1], the folding enthalpy was -8.81 kcal/mol. In data set [2], the Tm worked out at 51.9 °C.
GGTTCCGAAAGGACACC ((((((....))).))): the folding enthalpy in data set [1] was -24.5 kcal/mol. Further, the Tm in data set [2] is 48 °C.
As for GGTTCCGAAAGGATGACC ((((((....)))..))), in data set [1], the folding enthalpy was -18.5 kcal/mol. In addition, the Tm in data set [2] was determined as 38.2 °C.
The matching figures for GGTTCGAAAGAACC (((((....))))): -28.2 kcal/mol and 64.8 °C.
With GGTTCGCGAAAGCGCACC (((.(((....))).))), the folding enthalpy in data set [1] is -29.5 kcal/mol. Moreover, the Tm in data set [2] turned out to be 55.4 °C.
The matching figures for GGTTCTCGAAAGAGACC (((.(((....)))))): -20.9 kcal/mol and 49.7 °C.
In the case of GGTTCTCGAAAGAGCACC (((.(((....))).))), the folding enthalpy in data set [1] is -31.1 kcal/mol. Moreover, in data set [2], the Tm was 45.9 °C.
For GGTTGACGAAAGTCACC (((.(((....)))))), the folding enthalpy in data set [1] is -19.8 kcal/mol. In addition, the Tm in data set [2] is 53.5 °C.
The matching figures for GGTTGACGAAAGTCGACC (((.(((....))).))): -46.8 kcal/mol and 63 °C.
Taken in the same sequence, the figures for GGTTGAGGAAACTCAATC (.(((((....))))).) were -28.3 kcal/mol and 43.4 °C.
The matching figures for GGTTGTGCGAAAGCAACC (((..(((....)))))): -19.1 kcal/mol and 42.8 °C.
Take GGTTGTGGAAACACAACC (((((((....))))))): the folding enthalpy in data set [1] was -42 kcal/mol. Further, the Tm in data set [2] amounted to 66.3 °C.
For GGTTGTGGAAACACAATC (.(((((....))))).), the folding enthalpy in data set [1] is -29.7 kcal/mol. For the same sequence, the Tm in data set [2] was found to be 47.9 °C.
Taken in the same sequence, the figures for GGTTGTGGAAACGCAATC (.(((.(....).))).) were -20.6 kcal/mol and 35.7 °C.
Consider GGTTTAACGAAAGTTACC (((..(((....)))))), for which, in data set [1], the folding enthalpy was -14.6 kcal/mol. Besides, the Tm in data set [2] turned out to be 29.6 °C.
Taken in the same sequence, the figures for GGTTTAGCGAAAGCTACC (((..(((....)))))) were -12.1 kcal/mol and 32 °C.
The matching figures for GGTTTAGGAAACCAAACC (((((.(....).))))): -22.9 kcal/mol and 37 °C.
As for GGTTTCACGAAAGTGACC (((..(((....)))))), the folding enthalpy in data set [1] was -12.3 kcal/mol. Besides, in data set [2], the Tm amounted to 29.2 °C.
The matching figures for GGTTTCCGAAAGGAGACC (((.(((....))).))): -51 kcal/mol and 54.4 °C.
On to GGTTTCGAAAGAAACACC ((((((....)))..))), for which the folding enthalpy in data set [1] is -11.3 kcal/mol. The Tm in data set [2] amounted to 45.7 °C.
